These results are taken from ChEMBL document CHEMBL4813998, “Structural simplification of evodiamine: Discovery of novel tetrahydro-β-carboline derivatives as potent antitumor agents” (Bioorg Med Chem Lett, 2021).

Experiment [1] can be described thus: Antiproliferative activity against human HCT116 cells assessed as growth inhibition by CCK8 assay. Type of experiment: functional, cell-based, Epithelial cell.
Experiment [2] in a line: Antiproliferative activity against human A549 cells assessed as growth inhibition by CCK8 assay. It is filed as functional, cell-based, Epithelial cell. In general terms: Tetrazolium dyes change colour on reduction, which living cells bring about.
Experiment [3] in a line: Antiproliferative activity against human MDA-MB-231 cells assessed as growth inhibition by CCK8 assay. It is filed as functional, cell-based, Epithelial cell.
For experiment [4], the target named is T1, DNA topoisomerase 1 (Homo sapiens) (UniProt P11387).
T1 sequence (whole entry): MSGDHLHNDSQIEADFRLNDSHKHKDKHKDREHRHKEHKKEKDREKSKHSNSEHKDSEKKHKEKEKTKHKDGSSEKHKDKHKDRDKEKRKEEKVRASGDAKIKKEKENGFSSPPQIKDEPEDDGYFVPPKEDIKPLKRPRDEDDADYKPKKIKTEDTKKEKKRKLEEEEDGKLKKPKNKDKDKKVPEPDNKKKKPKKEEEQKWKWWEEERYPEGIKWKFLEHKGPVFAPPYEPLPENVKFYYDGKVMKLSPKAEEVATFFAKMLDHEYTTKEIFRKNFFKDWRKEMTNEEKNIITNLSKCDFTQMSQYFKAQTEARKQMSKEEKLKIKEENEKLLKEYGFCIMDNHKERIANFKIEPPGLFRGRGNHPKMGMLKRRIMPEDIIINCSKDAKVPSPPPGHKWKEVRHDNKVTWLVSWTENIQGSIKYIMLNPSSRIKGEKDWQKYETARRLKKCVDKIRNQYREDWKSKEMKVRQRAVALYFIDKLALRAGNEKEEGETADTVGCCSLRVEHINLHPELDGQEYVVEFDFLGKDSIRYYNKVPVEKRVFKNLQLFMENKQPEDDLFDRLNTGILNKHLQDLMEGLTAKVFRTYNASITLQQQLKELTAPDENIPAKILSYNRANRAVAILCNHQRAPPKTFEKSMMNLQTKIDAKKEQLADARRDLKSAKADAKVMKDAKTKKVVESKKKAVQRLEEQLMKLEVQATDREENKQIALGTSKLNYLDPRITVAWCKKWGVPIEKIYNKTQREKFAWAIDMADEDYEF
As to the kind of experiment: Inhibition of TOP1 (unknown origin) assessed as decrease in relaxation of supercoiled DNA using supercoiled plasmid DNA at 100 uM relative to camptothecin. A digest of the protocol:
(§1)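 Top1-mediated relaxation of supercoiled DNA was tested with compounds at 500 μM and 100 μM. Camptothecin served as the positive control.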

In experiment [5] the target is DNA topoisomerase 2-alpha (Homo sapiens) (UniProt P11388). As to the kind of experiment: Inhibition of TOP2 (unknown origin) assessed as fractured DNA fragments using supercoiled plasmid DNA at 100 uM relative to etoposide. A digest of the protocol: (§2)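 Purified Top2 was incubated with DNA and compounds at 250 μM and 100 μM. The read-out was the appearance of fractured DNA fragments, with etoposide as the positive control.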
Sequence of DNA topoisomerase 2-alpha (Homo sapiens) (P11388 whole entry, the tested form may be a part): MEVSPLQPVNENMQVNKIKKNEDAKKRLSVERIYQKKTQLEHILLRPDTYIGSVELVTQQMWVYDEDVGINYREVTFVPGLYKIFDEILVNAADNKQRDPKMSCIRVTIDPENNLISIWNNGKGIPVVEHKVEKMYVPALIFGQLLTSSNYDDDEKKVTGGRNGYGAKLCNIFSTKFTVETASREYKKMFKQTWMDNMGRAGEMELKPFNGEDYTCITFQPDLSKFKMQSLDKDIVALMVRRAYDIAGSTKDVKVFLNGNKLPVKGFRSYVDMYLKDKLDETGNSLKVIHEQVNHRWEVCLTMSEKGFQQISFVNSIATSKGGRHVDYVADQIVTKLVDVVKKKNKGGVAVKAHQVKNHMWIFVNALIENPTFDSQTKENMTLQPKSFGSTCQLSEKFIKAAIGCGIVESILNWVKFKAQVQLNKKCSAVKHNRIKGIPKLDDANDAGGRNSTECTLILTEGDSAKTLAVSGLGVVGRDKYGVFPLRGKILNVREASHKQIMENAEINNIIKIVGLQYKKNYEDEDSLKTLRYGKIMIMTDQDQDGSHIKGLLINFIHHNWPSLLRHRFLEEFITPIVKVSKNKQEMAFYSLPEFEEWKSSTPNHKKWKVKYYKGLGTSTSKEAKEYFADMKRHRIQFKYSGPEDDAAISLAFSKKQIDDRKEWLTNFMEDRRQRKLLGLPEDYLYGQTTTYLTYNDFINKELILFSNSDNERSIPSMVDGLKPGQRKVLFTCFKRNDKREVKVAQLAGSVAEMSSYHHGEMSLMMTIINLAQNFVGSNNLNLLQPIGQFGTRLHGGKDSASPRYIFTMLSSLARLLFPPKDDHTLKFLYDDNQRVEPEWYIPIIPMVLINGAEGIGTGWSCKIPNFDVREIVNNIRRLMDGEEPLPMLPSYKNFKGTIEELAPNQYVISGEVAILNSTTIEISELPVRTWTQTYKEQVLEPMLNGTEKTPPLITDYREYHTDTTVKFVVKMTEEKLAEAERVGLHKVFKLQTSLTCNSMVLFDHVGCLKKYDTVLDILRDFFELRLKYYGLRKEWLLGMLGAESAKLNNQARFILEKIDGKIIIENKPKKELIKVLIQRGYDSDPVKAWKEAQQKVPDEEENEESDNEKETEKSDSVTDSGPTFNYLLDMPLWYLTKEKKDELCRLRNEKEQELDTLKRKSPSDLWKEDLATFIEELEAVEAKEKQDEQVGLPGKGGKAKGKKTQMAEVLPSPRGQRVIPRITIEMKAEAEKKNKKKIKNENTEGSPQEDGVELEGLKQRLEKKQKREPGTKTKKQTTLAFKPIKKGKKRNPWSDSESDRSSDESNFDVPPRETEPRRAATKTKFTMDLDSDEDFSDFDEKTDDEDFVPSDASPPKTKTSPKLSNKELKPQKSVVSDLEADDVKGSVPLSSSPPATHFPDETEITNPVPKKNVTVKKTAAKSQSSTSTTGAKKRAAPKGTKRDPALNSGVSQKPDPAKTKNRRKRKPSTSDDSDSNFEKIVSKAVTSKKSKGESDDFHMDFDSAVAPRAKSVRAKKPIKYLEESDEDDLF

The target is the same in experiment [6]. Nature of the experiment: Inhibition of TOP2 (unknown origin) assessed as fractured DNA fragments using supercoiled plasmid DNA at 250 uM. A digest of the protocol: as §2
The target is the same in experiment [7]. Nature of the experiment: Inhibition of TOP2 (unknown origin) assessed as fractured DNA fragments using supercoiled plasmid DNA at 50 uM relative to etoposide.
In experiment [8] the target is T1, DNA topoisomerase 1 (Homo sapiens). Nature of the experiment: Inhibition of TOP1 (unknown origin) assessed as decrease in relaxation of supercoiled DNA using supercoiled plasmid DNA at 500 uM relative to camptothecin. A digest of the protocol: as §1

Structures are written as SMILES. The source made the active and inactive calls. The calls are words filed in the database; no cut-off is given here. Some results are limits rather than exact numbers.

What is called IC50 is the concentration needed to halve the response being measured. As to `COc1ccc(C(=O)N2CCc3c([nH]c4ccc(OC)cc34)C2c2ccccc2)cc1` (centres undefined), the IC50 amounted to 6.14 µM in experiment [1] (Homo sapiens, Epithelial cell); 11.8 µM in experiment [2] (Homo sapiens, Epithelial cell); 2.81 µM in experiment [3] (Homo sapiens, Epithelial cell).
`COc1ccc2[nH]c3c(c2c1)CCN(C(=O)c1ccccc1)C3c1ccc(Br)cc1` (centres undefined): the IC50 in experiment [1] (Homo sapiens, Epithelial cell) worked out at 3.62 µM; in experiment [2] (Homo sapiens, Epithelial cell), 2.09 µM; in experiment [3] (Homo sapiens, Epithelial cell) it was 18.8 µM.
The matching figures for `COc1ccc2[nH]c3c(c2c1)CCN(C(=O)c1ccccc1)C3c1ccccc1` (centres undefined): 2.53 µM, 5.29 µM and 1.48 µM.
The like results for `CC(C)C1c2[nH]c3ccccc3c2CCN1C(=O)c1ccccc1` (centres undefined) were, in that order, > 100 µM, > 100 µM and > 100 µM.
In the case of `O=C(c1ccccc1)N1CCc2c([nH]c3ccccc23)C1c1ccccc1` (centres undefined), the IC50 is 57.9 µM in experiment [1] (Homo sapiens, Epithelial cell); > 100 µM in experiment [2] (Homo sapiens, Epithelial cell); 51.2 µM in experiment [3] (Homo sapiens, Epithelial cell).
For `COc1ccc2[nH]c3c(c2c1)CCN(C(=O)CCc1ccccc1)C3c1ccccc1` (centres undefined), the IC50 in experiment [1] (Homo sapiens, Epithelial cell) was 0.36 µM; in experiment [2] (Homo sapiens, Epithelial cell), 7.91 µM; in experiment [3] (Homo sapiens, Epithelial cell) it was 0.57 µM. In addition, the inhibition entry in experiment [4], in experiment [5], in experiment [6], in experiment [7] and in experiment [8] was “Active” in each case.
For `COc1ccc2[nH]c3c(c2c1)CCN(C(=O)c1ccccc1)C3c1ccccc1Cl` (centres undefined), the IC50 was 6.73 µM in experiment [1] (Homo sapiens, Epithelial cell); 27.2 µM in experiment [2] (Homo sapiens, Epithelial cell); > 100 µM in experiment [3] (Homo sapiens, Epithelial cell).
`COc1ccc2[nH]c3c(c2c1)CCN(C(=O)CCc1ccccc1F)C3c1ccccc1` (centres undefined): the IC50 came out at 7.76 µM in experiment [1] (Homo sapiens, Epithelial cell); 2.45 µM in experiment [2] (Homo sapiens, Epithelial cell); 0.27 µM in experiment [3] (Homo sapiens, Epithelial cell).
With `COc1ccc2[nH]c3c(c2c1)CCN(C(=O)CCc1ccccc1)C3c1ccc(Cl)c(Cl)c1` (single isomer, unassigned; (-)), the IC50 in experiment [1] (epithelial cell) was 17.7 µM; in experiment [2] (epithelial cell), 16.1 µM; in experiment [3] (epithelial cell) it was > 50 µM.
Turning to `O=C(c1cccc(F)c1)N1CCc2c([nH]c3ccccc23)C1c1ccccc1` (centres undefined), the IC50 is 32.5 µM in experiment [1] (Homo sapiens, Epithelial cell); > 100 µM in experiment [2] (Homo sapiens, Epithelial cell); 57.6 µM in experiment [3] (Homo sapiens, Epithelial cell).
As for `COc1ccc2[nH]c3c(c2c1)CCN(C(=O)CCc1ccc(F)cc1)C3c1ccccc1` (centres undefined), the IC50 turned out to be 0.72 µM in experiment [1] (Homo sapiens, Epithelial cell); 3.8 µM in experiment [2] (Homo sapiens, Epithelial cell); 0.34 µM in experiment [3] (Homo sapiens, Epithelial cell). Further, the inhibition result in experiment [5], in experiment [6], in experiment [7] and in experiment [8] was “Active” each time.
For the compound `COc1ccc2[nH]c3c(c2c1)CCN(C(=O)c1ccc(F)cc1)C3c1ccc(Cl)c(Cl)c1` (centres undefined), the IC50 turned out to be 0.49 µM in experiment [1] (Homo sapiens, Epithelial cell); 14.1 µM in experiment [2] (Homo sapiens, Epithelial cell); 0.29 µM in experiment [3] (Homo sapiens, Epithelial cell). Besides, the inhibition entry in experiment [4], in experiment [5], in experiment [6], in experiment [7] and in experiment [8] was “Active” each time.
For the compound `COc1ccc(C(=O)N2CCc3c([nH]c4ccc(OC)cc34)C2c2ccc(Cl)c(Cl)c2)cc1` (centres undefined), the IC50 in experiment [1] (Homo sapiens, Epithelial cell) was determined as 4.28 µM; in experiment [2] (Homo sapiens, Epithelial cell), 44.6 µM; in experiment [3] (Homo sapiens, Epithelial cell), 1.08 µM.
The like results for `COc1ccc2[nH]c3c(c2c1)CCN(C(=O)c1ccc(Cl)cc1)C3c1ccccc1` (centres undefined) were, in that order, 5.56 µM, 2.15 µM and 1.11 µM.
For `CN1c2ccccc2C(=O)N2CCc3c([nH]c4ccccc34)[C@H]21`, the IC50 in experiment [1] (Homo sapiens, Epithelial cell) was 19.6 µM; in experiment [2] (Homo sapiens, Epithelial cell), > 100 µM; in experiment [3] (Homo sapiens, Epithelial cell), 49 µM.
The matching figures for `COc1ccc2[nH]c3c(c2c1)CCN(C(=O)c1cccc(F)c1)C3c1ccccc1` (centres undefined): 4.8 µM, 9.27 µM and 3.28 µM.
The matching figures for `CC[C@@]1(O)C(=O)OCc2c1cc1n(c2=O)Cc2cc3ccccc3nc2-1` [CAMPTOTHECIN]: 0.01 µM, 0.045 µM and 0.075 µM.
As to `COc1ccc2[nH]c3c(c2c1)CCN(C(=O)c1ccccc1)C3c1ccc(Cl)c(Cl)c1` (centres undefined), the IC50 came out at 0.54 µM in experiment [1] (Homo sapiens, Epithelial cell); 1.66 µM in experiment [2] (Homo sapiens, Epithelial cell); 0.59 µM in experiment [3] (Homo sapiens, Epithelial cell). Moreover, the inhibition result in experiment [4], in experiment [5], in experiment [6], in experiment [7] and in experiment [8] was “Active” each time.
With `COc1ccc2[nH]c3c(c2c1)CCN(C(=O)CCc1ccccc1)C3c1ccc(Cl)c(Cl)c1` (single isomer, unassigned; (+)), the IC50 in experiment [1] (epithelial cell) came out at 0.13 µM; in experiment [2] (epithelial cell) it was 0.65 µM; in experiment [3] (epithelial cell), 0.042 µM.
With `COc1ccc2[nH]c3c(c2c1)CCN(C(=O)c1ccc(F)cc1)C3c1ccccc1` (centres undefined), the IC50 in experiment [1] (Homo sapiens, Epithelial cell) amounted to 1.73 µM; in experiment [2] (Homo sapiens, Epithelial cell), 12.7 µM; in experiment [3] (Homo sapiens, Epithelial cell), 1.24 µM.
The matching figures for `COc1ccc2[nH]c3c(c2c1)CCN(C(=O)c1ccc([N+](=O)[O-])cc1)C3c1ccccc1` (centres undefined): 58.1 µM, 25.5 µM and 6.18 µM.
Turning to `COc1ccc2[nH]c3c(c2c1)CCN(C(=O)c1ccccc1F)C3c1ccccc1` (centres undefined), the IC50 in experiment [1] (Homo sapiens, Epithelial cell) stood at 6.18 µM; in experiment [2] (Homo sapiens, Epithelial cell), 18.7 µM; in experiment [3] (Homo sapiens, Epithelial cell), 62.4 µM.
Take `COc1cccc(C(=O)N2CCc3c([nH]c4ccc(OC)cc34)C2c2ccc(Cl)c(Cl)c2)c1` (centres undefined): the IC50 stood at 1.97 µM in experiment [1] (Homo sapiens, Epithelial cell); 13.6 µM in experiment [2] (Homo sapiens, Epithelial cell); 0.68 µM in experiment [3] (Homo sapiens, Epithelial cell).
The matching figures for `COc1ccc2[nH]c3c(c2c1)CCN(C(=O)c1ccccc1)C3c1cccc(Br)c1` (centres undefined): 3.24 µM, 11.9 µM and 40.8 µM.
The matching figures for `COc1ccc2[nH]c3c(c2c1)CCN(C(=O)c1ccccc1)C3c1ccc(F)c(F)c1` (centres undefined): 2.65 µM, 30.2 µM and 31 µM.
On to `COc1ccc2[nH]c3c(c2c1)CCN(C(=O)c1ccccc1)C3c1ccc(C)cc1` (centres undefined), for which the IC50 in experiment [1] (Homo sapiens, Epithelial cell) is 6.45 µM; in experiment [2] (Homo sapiens, Epithelial cell), 17.4 µM; in experiment [3] (Homo sapiens, Epithelial cell) it was 22.2 µM.
The matching figures for `O=C(c1ccccc1)N1CCc2c([nH]c3ccccc23)C1`: 21.4 µM, > 100 µM and 45.4 µM.
The matching figures for `COc1cccc(C(=O)N2CCc3c([nH]c4ccc(OC)cc34)C2c2ccccc2)c1` (centres undefined): 5.13 µM, 12 µM and 3.01 µM.
Take `COc1cc([C@@H]2c3cc4c(cc3[C@@H](O[C@@H]3O[C@@H]5CO[C@@H](C)O[C@H]5[C@H](O)[C@H]3O)[C@H]3COC(=O)[C@H]23)OCO4)cc(OC)c1O`: the inhibition result in experiment [5], in experiment [6] and in experiment [7] was “Active” each time.
As for `O=C(c1ccccc1)N1CCc2c([nH]c3ccc(O)cc23)C1c1ccccc1` (centres undefined), the IC50 was 20.9 µM in experiment [1] (Homo sapiens, Epithelial cell); 19.3 µM in experiment [2] (Homo sapiens, Epithelial cell); > 100 µM in experiment [3] (Homo sapiens, Epithelial cell).
